Screening data (PubChem)
A selection: hits, their analogues and other compounds. The true share with any hit is near 3.4%.
JNK3 inh – JNK3 kinase activity inhibitors, primary screen, biochemical, human, purified enzyme | Mitogen-activated protein kinase 10 (Homo sapiens), P53779 | AID 746, 2007 | inhibition, % at 8 µM | 60,000 compounds, 0.61% hits | HTS; in the data active = inhibition above about 17%;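 note: 0% = DMSO and 100% = reference inhibitor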
Target sequence (P53779 whole entry, looked up): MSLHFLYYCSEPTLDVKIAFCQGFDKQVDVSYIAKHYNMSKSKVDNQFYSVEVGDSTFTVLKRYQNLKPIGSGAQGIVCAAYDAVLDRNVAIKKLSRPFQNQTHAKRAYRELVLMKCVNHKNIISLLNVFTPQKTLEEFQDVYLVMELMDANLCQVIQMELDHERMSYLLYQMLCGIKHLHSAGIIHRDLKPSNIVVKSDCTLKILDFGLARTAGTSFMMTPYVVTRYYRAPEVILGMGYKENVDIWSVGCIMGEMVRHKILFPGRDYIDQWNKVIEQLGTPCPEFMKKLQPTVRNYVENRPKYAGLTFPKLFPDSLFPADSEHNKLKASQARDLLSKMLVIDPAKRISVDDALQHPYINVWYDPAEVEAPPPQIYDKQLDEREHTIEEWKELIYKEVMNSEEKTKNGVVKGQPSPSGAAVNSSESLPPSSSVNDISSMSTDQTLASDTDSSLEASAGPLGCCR
MMP13 inh – human MMP13 inhibitors, primary screen, biochemical, FRET peptide cleavage. inhibition, % at 4 µM. 65,000 compounds, 0.07% hits. AID 570, 2006. Collagenase 3 (Homo sapiens), P45452. MMP-13 fTHP FRET cleavage, Mca fluorescence;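 active = inhibition above the mean of compound-free control plate wells plus 3 SD, cut at about 14% in these data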;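 note: 0% = DMSO wells and 100% = wells with reference MMP-13 inhibitor after basal subtraction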
ROCK2 blocker – inhibitors of human ROCK2 kinase, primary screen, biochemical, high-throughput, luminescence. purified ROCK2, Kinase-Glo ATP depletion luminescence. Rho-associated protein kinase 2 (Homo sapiens), O75116. inhibition, % at 6 µM. 60,000 compounds, 0.35% hits;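 active = inhibition above the screen-wide mean inhibition plus 3 SD, cut at about 18% in these data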;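 note: plate controls were DMSO wells for no effect and Y-27632 control wells after no-enzyme background subtraction for full effect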
PKA inh – inhibitors of human PKA kinase activity, primary screen, biochemical, ATP-depletion luminescence, Kemptide substrate; PKA Kemptide phosphorylation, Kinase-Glo ATP luminescence; inhibition, % at 6 µM; 65,000 compounds, 0.1% hits; AID 524, 2006;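 active = inhibition above the screen-wide mean inhibition plus 3 SD, cut at about 21% in these data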
SF1 activator – activators of human SF-1, primary screen, cell-based, CHO-K1, Gal4-SF-1 LBD, luciferase luminescence; Steroidogenic factor 1 (Homo sapiens), Q13285; CHO-K1 Gal4-SF-1 LBD luciferase reporter; % increase over DMSO SF-1-specific signal; activation, % at 10 µM; 65,000 compounds, 1.9% hits; AID 522, 2006;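 active = activation above the mean activation of all tested compounds plus 3 SD, cut at about 50% in these data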
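System: CHO-K1 cells with Gal4–hSF-1 LBD chimera plus Gal4-driven luciferase; quantity: 4,000 CHO-K1 cells per well; compound: one dose, 10 µM compound, 1% DMSO; times: 20 h compound treatment, 37 °C; measured by: SteadyLite luciferase luminescence; read-out: percent activation versus DMSO; benchmarks: DMSO and mock-transfected background; replicates: one test per compound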
RORa activator – activators of orphan receptor RORA, primary screen, cell-based, luminescence | activation, % at 10 µM | 65,000 compounds, 1.5% hits | CHO-K1 Gal4-RORA LBD luciferase reporter; percent increase over mock-subtracted basal signal;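 active = activation above the mean of all tested compounds plus 3 SD, cut at about 49% in these data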;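 note: 0% = DMSO-treated RORA cells and 100% = added signal equal to DMSO minus mock-transfected cells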
* hit, by the source's call; nt = not tested or not shown.

SMILES	JNK3 inh	MMP13 inh	ROCK2 blocker	PKA inh	SF1 activator	RORa activator
CN(C)c1cccc(C(=O)NC2CCCCCC2)c1	-1	0	7	5	75*	26
O=C(O)c1cc(NCc2ccc3c(c2)OCO3)ccc1N1CCOCC1	2	-12	51*	7	-1	-23
CC1CN(C(=O)Cc2ccc(-c3ccccc3)cc2)CC(C)O1 (stereo not drawn)	-7	-4	4	4	-2	-10
CCn1c(SCC(=O)c2ccc(Cl)cc2)nnc1C(C)C	3	2	1	-1	16	-10
Cc1cc(C)cc(N2CCCn3c2nc2c3c(=O)n(CCN3CCOCC3)c(=O)n2C)c1	-8	0	-6	-11	5	-2
O=c1[nH]c2c(cc1CNCCN1CCOCC1)c(-c1cccc(F)c1)nn2-c1ccccc1	6	-71	0	1	-10	-12
Cc1cc(Cl)ccc1OCc1nc(-c2ccc(O)cc2)n[nH]1	2	1	27*	6	-2	-6
CCn1c(N)nc2ccccc21	-9	1	7	7	19	10
CC(C)(C)C1CCc2c(sc(NC(=O)c3cc(C4CC4)on3)c2C#N)C1 (stereo not drawn)	-4	1	3	-6	-9	14
Clc1ccc2nc(CSc3nnc(-c4c[nH]c5ccccc45)o3)cn2c1	-4	3	-8	-4	1	-12
COc1ccc(OCCSc2ncccn2)cc1	0	1	-5	3	56*	14
O=C(NCc1nc2ccccc2[nH]1)c1cccs1	28*	3	2	7	14	2
CCCc1c(O)nc(SCCN(CC)CC)n(C(=O)c2ccccc2)c1=O	8	2	3	6	-4	-11
CCCn1nnc(NC(=O)c2cc3ccccc3o2)n1	-7	0	2	1	20	49*
Cc1nc(Nc2nc3ccccc3o2)nc2c1CCC2	6	3	-12	-12	-41	-31
CCn1c(-c2ccc(N(C)C)cc2)nc2ccccc21	-6	-455	2	4	19	88*
O=C(NCc1ccco1)c1cc(-c2ccccc2)on1	-7	1	1	-5	32	38
O=c1c(-c2ccc(F)cc2)coc2cc(O)ccc12	3	-19	-4	8	63*	84*
O=C(Nc1ccc(N2CCN(C(=O)c3ccccc3)CC2)c(Cl)c1)c1ccc(Br)o1	7	10	14	6	18	-1
CCOC(=O)c1c(C)[nH]c(C)c1C(=O)CSc1nnc(-c2ccco2)n1Cc1ccccc1	-1	-1	-2	0	0	4
COc1ccc(CCNc2c(C)c(C)nc3ncnn23)cc1	0	2	5	4	-81	-78
Clc1ccc(-n2ncc3c(NCc4cccs4)ncnc32)cc1	1	-7	-19	-4	74*	44
CCOC(=O)C(C)Sc1nc(-c2ccc(OC)cc2)nc2c1c(=O)n(C)c(=O)n2C (stereo not drawn)	0	-2	3	1	0	-4
Cc1ccc2c(COC(=O)c3cnc(C)cn3)cc(=O)oc2c1	3	6	5	10	-8	-22
O=C1NC(=O)c2cc(NC(=O)C3CCCCC3)ccc21	0	-96	18*	6	4	-16
SMILES	JNK3 inh	MMP13 inh	ROCK2 blocker	PKA inh	SF1 activator	RORa activator
COc1cc(NC(=O)C2CC(c3cccc(OC)c3OC)=NO2)cc(OC)c1OC (stereo not drawn)	69*	-1	4	6	9	7
COc1ccccc1CN(C(=O)c1ccco1)C(C(=O)NC1CCCC1)c1ccncc1 (stereo not drawn)	5	-2	2	0	-12	-24
CCSc1nnc(NC(=O)c2ccco2)s1	-1	-6	-3	10	22	53*
C=C(C)COc1ccc(-c2nc(N)ncc2-c2ccc(OC)cc2)c(O)c1	23*	0	2	6	11	24
CCOc1cc(-c2c(C#N)c(N)nc3c2CCCC3)ccc1O	3	7	5	13	2	13
CCSc1nnc(NC(=O)c2cc3c(s2)CCCC3)s1	-4	-8	4	6	52*	46
Clc1ccc2c(c1)C1OCCC1C(c1ccco1)N2 (stereo not drawn)	-10	-25	-14	-6	-2	21
COc1ccc(-c2nc3c(Br)c(N)c(Br)cc3o2)cc1	2	-1	0	-8	73*	6
COc1ccc(COC(=O)C2=C(C)NC(=O)NC2c2ccc(O)c(OC)c2)cc1 (stereo not drawn)	27*	8	3	8	-8	-2
CCOC(=O)c1sc(NC(=O)c2ccc(CC)s2)nc1C	0	-2	10	10	119*	72*
CCOCCCNC(=O)C(Cc1ccccc1)NC(=O)c1ccco1 (stereo not drawn)	10	2	6	10	-7	-19
Cc1ccc(NC2=NC(c3ccco3)n3c(nc(C)cc3=O)N2)c(C)c1 (stereo not drawn)	3	4	4	4	7	42
Cc1ccc(C2=N/C(=C/N3CCOCC3)C(=O)O2)cc1	1	1	3	8	55*	34
CCN(c1ccccc1)c1ncnc2c1cnn2-c1ccccc1	3	0	3	6	59*	59*
Cc1nc(S(=O)(=O)c2ccc(Cl)cc2)c(NCc2ccccc2)o1	-4	2	1	1	-9	-5
CCOC(=O)CNC(=O)c1ccc2[nH]c3c(c2c1)CCCC3	-12	-1	6	5	-8	12
CN(C)CCC(=O)c1ccc2c(c1)OCO2	-4	0	4	8	5	-20
O=C(Nc1ccc(N2CCOCC2)c(Cl)c1)c1ccc(Br)o1	4	3	6	-1	67*	55*
O=C(Nc1ccccc1)N1CC=C(c2ccc(F)cc2)CC1	-3	6	-1	4	38	66*
O=C(Nc1ncc(Cc2ccccc2)s1)C1CCCO1 (stereo not drawn)	4	0	0	5	37	55*
Cc1ccc(C(=O)C2=C(O)C(=O)N(CCCn3ccnc3)C2c2ccc(OC(C)C)cc2)o1 (stereo not drawn)	27*	-9	-1	0	16	2
O=C(Nc1ccc(Oc2ccccc2)cc1)C1CCCO1 (stereo not drawn)	7	2	3	6	58*	27
COc1ccc(C(=O)COC(=O)CCN=C2NS(=O)(=O)c3ccccc32)cc1OC	-2	8	6	7	4	-4
